Laboratory results taken from ChEMBL document CHEMBL1144782, “Isoindolo[2,1-a]quinoxaline derivatives, novel potent antitumor agents with dual inhibition of tubulin polymerization and topoisomerase I” (2008).
Active and inactive are the calls of the source. No cut-off for these calls is given here.

Columns and labels:
[1] = test system: Jurkat; assay: Cell cycle arrest in human Jurkat cells assessed as accumulation at G1 phase at 500 nM after 24 hrs by flow cytometry; format: functional
Outline: (§1)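 Exponentially growing Jurkat cells (5 × 105) were exposed to compound for 24 h. Cells were then fixed in ice-cold 70% ethanol, lysed with RNase A-containing buffer and stained with propidium iodide. DNA-content histograms from flow cytometry gave G1, S and G2/M fractions.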

[2] = test system: LoVo; assay: Growth inhibition of human LoVo cells after 72 hrs by MTT assay; format: functional
Outline: (§2)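 Growth inhibition by MTT after 72 h incubation. Resistant sublines: LoVoDoxo and MCF-7 MDR were kept in 0.1 µg/mL doxorubicin; CEMVbl-100 was selected against vinblastine. GI50 given as mean ± SEM of three independent experiments. Resistance index is resistant-line GI50 over parental GI50.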

[3] = test system: Jurkat; assay: Cell cycle arrest in human Jurkat cells assessed as accumulation at G1 phase at 125 nM after 24 hrs by flow cytometry; format: functional; outline: as §1
[4] = test system: Jurkat; assay: Cell cycle arrest in human Jurkat cells assessed as accumulation at S phase at 500 nM after 24 hrs by flow cytometry; format: functional; outline: as §1
[5] = test system: Jurkat; assay: Cell cycle arrest in human Jurkat cells assessed as accumulation at S phase at 62.5 nM after 24 hrs by flow cytometry; format: functional; outline: as §1
[6] = test system: Jurkat; assay: Cell cycle arrest in human Jurkat cells assessed as accumulation at G2/M phase at 500 nM after 24 hrs by flow cytometry; format: functional; outline: as §1
[7] = test system: Jurkat; assay: Induction of apoptosis in human Jurkat cells assessed as activation of caspase 9 after 24 hrs by flow cytometry; format: functional, cell-based
Outline: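 Jurkat cells were exposed (500 nM) for 24 h, then harvested and incubated in HBSS with cell-permeable FITC-DEVD-fmk (caspase-3) or FITC-[…]-fmk (caspase-9) for 1 h at 37 °C. After washing, cells were read by flow cytometry on FL-1. Results are fold increase over control.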

[8] = target: DNA topoisomerase 1 (Homo sapiens) (UniProt P11387); assay: Inhibition of human topoisomerase 1-mediated relaxation of supercoiled pBR322 DNA at 20 uM by agarose gel electrophoresis
Outline: (§3)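 Supercoiled pBR322 was incubated with 5 units of human topoisomerase I for 30 min at 37 °C in 50 mM Tris-HCl pH 7.8, 50 mM KCl, 10 mM MgCl2, 1 mM DTT, 1 mM EDTA, with drug 0.5–200 µM. Reactions were stopped with SDS and proteinase K, run on 1% agarose at 20 V overnight, stained with ethidium bromide, and bands quantified. Ethidium-containing gels were also run.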

[9] = test system: Jurkat; assay: Cell cycle arrest in human Jurkat cells assessed as accumulation at G1 phase at 62.5 nM after 24 hrs by flow cytometry; format: functional; outline: as §1
[10] = test system: Jurkat; assay: Effect on mitochondrial dysfunction in human Jurkat cells assessed as induction of ROS production after 24 hrs by flow cytometry; format: functional, cell-based
Outline: (§4)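 Jurkat cells after 24 h exposure were resuspended in HBSS with hydroethidine (2.5 µM, ROS) or NAO (100 nM, cardiolipin oxidation) for 30 min at 37 °C. Flow cytometry used 488 nm excitation, with emission at 585 nm (HE) or 530 nm (NAO). Mean ± SEM of three experiments.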

[11] = test system: Jurkat; assay: Cell cycle arrest in human Jurkat cells at mitosis at 0.5 uM after 24 hrs; format: functional
Outline: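 Exponentially growing Jurkat cells were exposed for 24 h, then pelleted at 400g for 5 min. Hypotonic KCl (75 mM, 4 °C) was applied for 20 min, followed by methanol–acetic acid (3:1) fixation and Giemsa staining. 400 cells per treatment were scored microscopically; mitotic index is the fraction with mitotic figures. Three independent experiments, mean ± SEM.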

[12] = test system: Jurkat; assay: Cell cycle arrest in human Jurkat cells assessed as accumulation at G2/M phase at 125 nM after 24 hrs by flow cytometry; format: functional; outline: as §1
[13] = test system: Jurkat; assay: Cell cycle arrest in human Jurkat cells assessed as accumulation at G1 phase at 250 nM after 24 hrs by flow cytometry; format: functional; outline: as §1
[14] = target: DNA topoisomerase 1 (Homo sapiens) (UniProt P11387); assay: Inhibition of human topoisomerase 1-mediated relaxation of supercoiled pBR322 DNA at 200 uM by agarose gel electrophoresis; outline: as §3
[15] = test system: Jurkat; assay: Effect on mitochondrial dysfunction in human Jurkat cells assessed as decrease in 10-N-nonyl-acridine-orange fluorescence intensity after 24 hrs by flow cytometry; format: functional, cell-based; outline: as §4
[16] = test system: Jurkat; assay: Cell cycle arrest in human Jurkat cells assessed as accumulation at S phase at 250 nM after 24 hrs by flow cytometry; format: functional; outline: as §1
[17] = test system: K562; assay: Antitumor activity against human K562 cells; format: functional
Outline: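 Run by the NCI in its in vitro disease-oriented screen of about 60 human tumour cell lines. For each line it reports pGI50 (50% net growth inhibition), pTGI (total growth inhibition) and pLC50 (50% net cell death), each as –log molar concentration. Where an effect was not reached within the tested range, the highest tested concentration was used.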

[18] = test system: A549; assay: Disruption of tubulin network in human A549 cells assessed as disaggregation of microtubules at 5 uM […]; format: functional, cell-based
[19] = test system: LoVo; assay: Resistance index, Ratio of GI50 for human doxorubicin-resistant LoVo cells to GI50 for human LoVo cells; format: functional; outline: as §2
[20] = test system: Salmonidae; assay: Binding affinity to salmon testes DNA by spectrophotometric titration method
Outline: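 Absorption titration of salmon testes DNA into a constant drug concentration at varying [drug]/[DNA] ratios. ETN buffer (10 mM Tris, 1 mM EDTA, 10 mM NaCl), pH 7.0, 25 °C. Scatchard isotherms were fitted to the McGhee–von Hippel model for intrinsic binding constant and site size.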

[21] = Antitumor activity against human HL60(TB) cells; format: functional, HL-60(TB)
Outline: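 Tested by the NCI in its in vitro disease-oriented human tumor cell line screen. Each cell line gave pGI50 (−log molar concentration for 50% net growth inhibition), pTGI (−log molar concentration for total growth inhibition) and pLC50 (−log molar concentration for 50% net cell death).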

[22] = test system: Jurkat; assay: Cell cycle arrest in human Jurkat cells assessed as accumulation at G2/M phase at 62.5 nM after 24 hrs by flow cytometry; format: functional; outline: as §1
[23] = test system: A549; assay: Disruption of tubulin network in human A549 cells assessed as disaggregation of microtubules at 2.5 uM […]; format: functional, cell-based
[24] = test system: LoVo; assay: Growth inhibition of human doxorubicin-resistant LoVo cells after 72 hrs by MTT assay; format: functional; outline: as §2
[25] = test system: Jurkat; assay: Cell cycle arrest in human Jurkat cells assessed as accumulation at S phase at 32 nM after 24 hrs by flow cytometry; format: functional; outline: as §1

DNA topoisomerase 1 (Homo sapiens), sequence (P11387 whole entry): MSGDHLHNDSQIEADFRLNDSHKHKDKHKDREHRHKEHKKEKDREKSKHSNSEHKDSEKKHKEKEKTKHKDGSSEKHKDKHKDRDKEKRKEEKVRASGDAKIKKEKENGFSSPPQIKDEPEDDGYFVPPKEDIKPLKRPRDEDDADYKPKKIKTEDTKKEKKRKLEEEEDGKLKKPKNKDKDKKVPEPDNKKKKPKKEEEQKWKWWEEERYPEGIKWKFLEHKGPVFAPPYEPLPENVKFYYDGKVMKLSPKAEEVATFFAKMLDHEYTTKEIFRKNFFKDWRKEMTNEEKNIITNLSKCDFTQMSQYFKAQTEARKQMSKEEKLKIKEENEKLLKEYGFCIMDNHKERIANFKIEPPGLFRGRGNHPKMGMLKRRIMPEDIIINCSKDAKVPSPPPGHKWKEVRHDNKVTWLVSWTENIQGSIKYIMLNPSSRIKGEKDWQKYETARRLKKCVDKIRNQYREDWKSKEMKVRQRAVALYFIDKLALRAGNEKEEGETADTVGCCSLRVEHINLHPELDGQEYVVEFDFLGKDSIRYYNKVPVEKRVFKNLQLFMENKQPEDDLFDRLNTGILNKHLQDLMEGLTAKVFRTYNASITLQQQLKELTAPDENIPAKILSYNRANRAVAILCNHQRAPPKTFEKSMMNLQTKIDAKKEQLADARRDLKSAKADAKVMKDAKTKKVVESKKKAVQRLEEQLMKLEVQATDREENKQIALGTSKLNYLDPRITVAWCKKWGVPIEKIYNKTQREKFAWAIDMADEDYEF

Work on `COc1ccc2c(c1)[nH]c(=O)c1c3ccccc3cn21` yielded an Activity [1] of 0.1%, a GI50 [2] of 130 nM and an Activity [3] of 2.2%. It also gave an Activity [4] of 49.1%, an Activity [5] of 53.5% and an Activity [6] of 50.9%. For the same compound, the Activity [7] was “Active”, the Activity [8] was “Active” and the Activity [9] was 3.4%. The Activity [10] was “Active”, the Activity [11] was 50% and the Activity [12] was 59.2%. For the same compound, the Activity [13] was 0.6%, the Activity [14] was “Active” and the Activity [15] was “Active”. For the same compound, the Activity [16] was 44.2%, the GI50 [17] was 8.91 nM and the CC50 ([17]; read-out: Log LC50 (the source's name) (converted)) was 5130 nM. For the same compound, the TGI ([17]; read-out: pTGI (converted)) was 1020 nM, the Activity [18] was “Active” and the RatioGI50 [19] was 1. The K [20] was 2.7 10^5/M, the GI50 ([21]; HL-60) was 11.5 nM and the CC50 ([21]; HL-60, read-out: Log LC50 (the source's name) (converted)) was 3550 nM. For the same compound, the TGI ([21]; HL-60, read-out: pTGI (converted)) was 60.3 nM, the Activity [22] was 43.1% and the Activity [23] was “Active”. It also gave a GI50 [24] of 130 nM and an Activity [25] of 44.1%.
